According to ChEMBL document CHEMBL4732244, “A new class of α-ketoamide derivatives with potent anticancer and anti-SARS-CoV-2 activities” (Eur J Med Chem, 2021):

Tests used:
MGC-803 = assay: Anticancer activity against human MGC-803 cells assessed as cell viability measured after 72 hrs by MTT assay; format: functional, cell-based; details: MGC-803, 72 h
How it was run: (§1)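 MTS growth assay after 72 h compound exposure. RPMI8226 (1×10^4/well), THP-1 and Ramos (5×10^4/well) were cultured in RPMI 1640 with 10% FBS. MGC-803, HeLa and SW480 (5×10^3/well) were cultured in DMEM with 10% FBS. All at 37 °C, 5% CO2. MTS was added for 3 h at 37 °C and OD read at 490 nm. IC50 from 7 concentrations; triplicate wells, three independent experiments.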

SW480 = assay: Anticancer activity against human SW480 cells assessed as cell viability measured after 72 hrs by MTT assay; format: functional, cell-based; details: SW480, 72 h; how it was run: as §1
Ramos = assay: Anticancer activity against human Ramos cells assessed as cell viability measured after 72 hrs by MTT assay; format: functional, cell-based; how it was run: as §1
HeLa = assay: Anticancer activity against human HeLa cells assessed as cell viability measured after 72 hrs by MTT assay; format: functional, cell-based; how it was run: as §1
THP-1 = assay: Anticancer activity against human THP-1 cells assessed as cell viability measured after 72 hrs by MTT assay; format: functional, cell-based; details: THP-1, 72 h; how it was run: as §1
RPMI-8226 = assay: Anticancer activity against human RPMI8226 cells assessed as cell viability measured after 72 hrs by MTT assay; format: functional, cell-based; details: RPMI-8226, 72 h; how it was run: as §1
SARS-CoV-2 = assay: Antiviral activity against SARS coronavirus 2 infected in Vero E6 cells assessed as plague reduction measured after 1 hr; format: functional, organism-based; details: Severe acute respiratory syndrome coronavirus 2, Vero C1008, 1 h
[1] = Cytotoxicity in African green monkey Vero E6 cells assessed as reduction in cell viability after 48 hrs by Celltiter Glo luminescent assay; format: cell-based; details: chlorocebus aethiops, vero e6, 48 h
How it was run: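 CellTiter-Glo viability: Vero E6 cells at 2 × 10^4 cells/well were exposed to serially diluted compound for 48 h. Luminescence was read 10 min after substrate addition. CC50 was derived by curve fitting.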

SMILES	IC50 (MGC-803) [nM]	IC50 (SW480) [nM]	IC50 (Ramos) [nM]	IC50 (HeLa) [nM]	IC50 (THP-1) [nM]	IC50 (RPMI-8226) [nM]	EC50 (SARS-CoV-2) [nM]	Activity [1]
CCc1cccc(NC(=O)C(=O)[C@H](CC(C)C)NC(=O)[C@H](CC(C)C)NC(=O)[C@H](CC(C)C)NC(=O)OCc2ccccc2)c1	78.5	82.9	45.7	212	71.1	40.4		
CC(C)C[C@H](NC(=O)OCc1ccccc1)C(=O)N[C@@H](CC(C)C)C(=O)N[C@@H](CC(C)C)C(=O)C(=O)Nc1ccccc1	119	106	53.6	288	88.1	67.8		
CC(=O)c1cccc(NC(=O)C(=O)[C@H](CC(C)C)NC(=O)[C@H](Cc2c[nH]c3ccccc23)NC(=O)[C@H](CC(C)C)NC(=O)OCc2ccccc2)c1	88.8	94.2	38.4		78.1	91		
COc1ccc(C[C@H](NC(=O)[C@H](C)NC(=O)c2ccc(-c3ccccc3)cc2)C(=O)N[C@@H](CC(C)C)C(=O)C(=O)Nc2ccccc2)cc1	2020	2440	464	8700	568	455		
COc1ccc(C[C@H](NC(=O)[C@H](C)NC(=O)CN2CCOCC2)C(=O)N[C@@H](Cc2ccccc2)C(=O)C(=O)Nc2ccccc2)cc1							1280	Non-Toxic
COc1ccc(C[C@H](NC(=O)[C@H](C)NC(=O)c2ccc(-c3ccc(C(C)=O)cc3)o2)C(=O)N[C@@H](CC(C)C)C(=O)C(=O)Nc2ccccc2)cc1	1160	2000	428	3200	475	475		
COc1cc(NC(=O)C(=O)[C@H](CC(C)C)NC(=O)[C@H](CC(C)C)NC(=O)[C@H](CC(C)C)NC(=O)OCc2ccccc2)cc(OC)c1	68.5	72.5	26.9	120	70.7	37.6		
